Key:
[1] = molecular target: T1, Nuclear factor erythroid 2-related factor 2 (Mus musculus) (UniProt Q60795); assay: Activation of Nrf2 in mouse Hepa1c1c7 cells assessed as induction of NQO1 production at 10 uM after 24 hrs by MTT colorimetric assay relative to control; type: cell-based
T1 sequence (whole entry): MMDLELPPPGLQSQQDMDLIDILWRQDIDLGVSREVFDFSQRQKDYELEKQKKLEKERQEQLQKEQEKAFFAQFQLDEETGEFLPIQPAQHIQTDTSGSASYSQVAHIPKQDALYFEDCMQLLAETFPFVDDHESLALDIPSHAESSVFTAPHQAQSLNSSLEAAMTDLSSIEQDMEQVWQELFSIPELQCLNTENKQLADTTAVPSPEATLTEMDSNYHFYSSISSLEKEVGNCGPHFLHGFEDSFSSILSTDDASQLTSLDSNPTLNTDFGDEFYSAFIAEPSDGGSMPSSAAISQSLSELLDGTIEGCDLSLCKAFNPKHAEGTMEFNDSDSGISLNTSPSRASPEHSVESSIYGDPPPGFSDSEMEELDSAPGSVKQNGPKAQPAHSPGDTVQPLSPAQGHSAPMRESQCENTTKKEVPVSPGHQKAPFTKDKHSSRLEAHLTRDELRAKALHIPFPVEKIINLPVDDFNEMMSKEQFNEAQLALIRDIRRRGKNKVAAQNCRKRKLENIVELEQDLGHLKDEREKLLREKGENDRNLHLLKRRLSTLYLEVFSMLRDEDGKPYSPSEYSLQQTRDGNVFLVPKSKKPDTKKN
Summary of the method: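 Hepa1c1c7 mouse hepatoma cells treated at a fixed 10 µM for 24 h. NQO1 enzyme activity read by colorimetric induction assay and expressed as fold induction over control.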

Keap1/Nrf2 = Keap1/Nrf2 (Homo sapiens, UniProt Q14145); assay: Inhibition of kelch domain of Keap1 (unknown origin) interaction to high affinity ETGE motif from Nrf2 by fluorescence polarization assay; type: protein assay
Chain of Keap1/Nrf2 (Q16236 whole entry, the tested form may be a part): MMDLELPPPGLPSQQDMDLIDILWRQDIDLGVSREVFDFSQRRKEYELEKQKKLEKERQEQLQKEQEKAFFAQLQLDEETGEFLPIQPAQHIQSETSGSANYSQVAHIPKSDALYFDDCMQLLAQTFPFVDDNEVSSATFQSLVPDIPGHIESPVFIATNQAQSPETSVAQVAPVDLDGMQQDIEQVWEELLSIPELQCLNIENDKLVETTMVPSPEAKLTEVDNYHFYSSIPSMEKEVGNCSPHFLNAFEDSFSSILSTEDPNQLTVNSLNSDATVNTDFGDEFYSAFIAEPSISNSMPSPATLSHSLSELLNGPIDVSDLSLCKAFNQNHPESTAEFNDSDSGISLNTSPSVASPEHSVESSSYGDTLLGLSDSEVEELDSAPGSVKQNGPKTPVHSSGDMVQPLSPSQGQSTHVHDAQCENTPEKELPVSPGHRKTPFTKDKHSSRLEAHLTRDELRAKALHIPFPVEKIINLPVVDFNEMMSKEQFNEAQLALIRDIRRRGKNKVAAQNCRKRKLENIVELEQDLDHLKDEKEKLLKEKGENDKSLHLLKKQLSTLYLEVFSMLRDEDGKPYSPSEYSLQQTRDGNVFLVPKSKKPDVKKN
Chain of Keap1/Nrf2 (Q14145 whole entry, the tested form may be a part): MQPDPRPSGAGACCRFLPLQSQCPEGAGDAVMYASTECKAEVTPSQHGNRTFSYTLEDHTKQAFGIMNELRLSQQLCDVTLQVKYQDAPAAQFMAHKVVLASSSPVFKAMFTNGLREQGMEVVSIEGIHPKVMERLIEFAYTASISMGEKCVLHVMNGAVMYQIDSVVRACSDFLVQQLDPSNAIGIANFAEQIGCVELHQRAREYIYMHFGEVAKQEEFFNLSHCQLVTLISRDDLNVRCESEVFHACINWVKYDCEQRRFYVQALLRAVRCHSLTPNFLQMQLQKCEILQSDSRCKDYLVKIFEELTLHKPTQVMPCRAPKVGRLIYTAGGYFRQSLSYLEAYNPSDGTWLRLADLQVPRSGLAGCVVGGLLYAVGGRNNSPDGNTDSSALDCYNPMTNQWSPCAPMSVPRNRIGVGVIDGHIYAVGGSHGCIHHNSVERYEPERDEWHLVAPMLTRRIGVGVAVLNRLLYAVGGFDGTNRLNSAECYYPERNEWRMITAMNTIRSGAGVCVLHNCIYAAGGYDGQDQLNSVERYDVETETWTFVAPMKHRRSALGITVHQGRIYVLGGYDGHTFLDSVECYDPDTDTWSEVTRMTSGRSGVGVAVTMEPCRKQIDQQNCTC
Summary of the method: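 Competitive fluorescence polarization, dose-response format. Keap1 Kelch domain with fluorescein-labelled Nrf2 ETGE peptide FITC-β-DEETGEF-OH. EC50 derived from dose-response curves.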

[2] = molecular target: Keap1/Nrf2 (Homo sapiens) (UniProt Q16236+Q14145); assay: Inhibition of kelch domain of Keap1 (unknown origin) interaction to high affinity ETGE motif from Nrf2 unknown origin) at 100 uM by fluorescence polarization assay; type: protein assay
Chain of Keap1/Nrf2 (Homo sapiens) (Q14145 whole entry, looked up, the tested form may be a part): as the sequence (Q14145 whole entry, the tested form may be a part) above
Chain of Keap1/Nrf2 (Homo sapiens) (Q16236 whole entry, looked up, the tested form may be a part): as the sequence (Q16236 whole entry, the tested form may be a part) above
Summary of the method: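 Fluorescence polarization competition. Keap1 Kelch domain with fluorescein-labelled ETGE peptide FITC-β-DEETGEF-OH (β = β-alanine). Displacement measured with a fixed 100 µM inhibitor; percent inhibition reported.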

[3] = molecular target: T1, Nuclear factor erythroid 2-related factor 2 (Mus musculus); assay: Activation of Nrf2 in mouse Hepa1c1c7 cells assessed as concentration required to 2 fold induction of NQO1 production after 24 hrs by MTT colorimetric assay; type: cell-based
Summary of the method: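 Hepa1c1c7 mouse hepatoma cells exposed to a concentration range for 24 h. NQO1 enzymatic activity measured by colorimetric induction assay. Value reported as CD, the concentration giving a two-fold increase in NQO1 activity.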

| fold change (FC) [1] | EC50 (Keap1/Nrf2) | inhibition [2] | CD [3] | SMILES |
| --- | --- | --- | --- | --- |
| 2.56 | 15 µM | 68.2% | 4.7 µM | COc1cccc(-n2cc(-c3cccc([N+](=O)[O-])c3)nn2)c1 |
| 0.91 |  | 87.6% |  | NC(=O)c1ccc(-n2cc(-c3cccc(C(=O)O)c3)nn2)cc1 |
|  |  | 65.3% |  | NC(=O)c1cccc(-c2cn(-c3cccc(C(N)=O)c3)nn2)c1 |
| 1.95 | 20.6 µM | 66.9% | > 10 µM | O=[N+]([O-])c1cccc(-c2cn(-c3ccccc3)nn2)c1 |
| 2.91 | 12.7 µM | 65.4% | 2 µM | CN(C)c1cccc(-n2cc(-c3cccc([N+](=O)[O-])c3)nn2)c1 |
| 0.88 |  | 30.4% |  | Cc1cccc(-n2cc(-c3cccc(-c4nnn[nH]4)c3)nn2)c1 |
| 1.07 |  | 46.1% |  | NC(=O)c1ccc(-n2cc(-c3ccc([N+](=O)[O-])cc3)nn2)cc1 |
| 1.3 |  | 24.5% |  | CCOc1cccc(-n2cc(-c3cccc(C#N)c3)nn2)c1 |
| 1 |  | 72.6% |  | O=[N+]([O-])c1ccc(-c2cn(-c3ccc([N+](=O)[O-])cc3)nn2)cc1 |
| 1.05 |  | 48% |  | NC(=O)c1cccc(-c2cn(-c3ccc([N+](=O)[O-])cc3)nn2)c1 |
| 0.99 |  | 81.3% |  | O=C(O)c1ccc(-n2cc(-c3ccc([N+](=O)[O-])cc3)nn2)cc1 |
| 0.98 |  | 62.2% |  | NC(=O)c1cccc(-n2cc(-c3ccc([N+](=O)[O-])cc3)nn2)c1 |
| 1.81 |  | 46.5% |  | O=[N+]([O-])c1ccc(-c2cn(-c3cccc([N+](=O)[O-])c3)nn2)cc1 |
| 0.47 |  | 89.6% |  | O=C(O)c1ccc(-c2cn(-c3cccc(C(=O)O)c3)nn2)cc1 |
| 1.02 |  |  |  | NC(=O)c1ccc(-c2cn(-c3ccc([N+](=O)[O-])cc3)nn2)cc1 |
| 2.54 | 22.6 µM | 66.9% |  | O=[N+]([O-])c1cccc(-c2cn(-c3cccc(C(F)(F)F)c3)nn2)c1 |
| 1.24 |  | 40.7% |  | Clc1cccc(-n2cc(-c3cccc(-c4nnn[nH]4)c3)nn2)c1 |
| 0.71 |  | 78.6% |  | NC(=O)c1cccc(-c2cn(-c3cccc(C(=O)O)c3)nn2)c1 |
| 1.07 |  | 96.3% |  | NC(=O)c1cccc(-n2cc(-c3cccc(C(=O)O)c3)nn2)c1 |
| 2.24 | 15 µM | 67.2% |  | O=[N+]([O-])c1cccc(-c2cn(-c3ccc4c(c3)OCO4)nn2)c1 |

| fold change (FC) [1] | EC50 (Keap1/Nrf2) | inhibition [2] | CD [3] | SMILES |
| --- | --- | --- | --- | --- |
| 0.79 |  |  |  | NC(=O)c1ccc(-c2cn(-c3ccc(C(=O)O)cc3)nn2)cc1 |
| 2.95 | 38.5 µM | 77.7% |  | CSc1cccc(-n2cc(-c3cccc([N+](=O)[O-])c3)nn2)c1 |
|  |  |  | 10.2 µM | Cc1c(-c2cnccn2)ssc1=S |
| 0.84 |  | 13.7% |  | c1cc(-c2cn(-c3cccc(-c4nnn[nH]4)c3)nn2)cc(-c2nnn[nH]2)c1 |
| 0.98 |  |  |  | NC(=O)c1ccc(-c2cn(-c3ccc(C(N)=O)cc3)nn2)cc1 |
| 1.06 |  | 87.5% |  | O=C(O)c1ccc(-c2cn(-c3cccc([N+](=O)[O-])c3)nn2)cc1 |
| 2.33 |  | 36.8% |  | N#Cc1cccc(-n2cc(-c3cccc([N+](=O)[O-])c3)nn2)c1 |
| 1.02 |  | 43.7% |  | NC(=O)c1ccc(-c2cn(-c3cccc(C(N)=O)c3)nn2)cc1 |
|  |  | 39.4% |  | O=C(O)c1ccc(-n2cc(-c3cccc([N+](=O)[O-])c3)nn2)cc1 |
| 0.95 |  | 15.4% |  | NC(=O)c1cccc(-n2cc(-c3ccc(C(=O)O)cc3)nn2)c1 |
| 2.06 |  | 32% |  | NC(=O)c1cccc(-c2cn(-c3cccc([N+](=O)[O-])c3)nn2)c1 |
| 0.9 |  | 77.3% |  | O=C(O)c1ccc(-c2cn(-c3ccc(C(=O)O)cc3)nn2)cc1 |
| 0.86 |  | 82.3% |  | O=C(O)c1cccc(-c2cn(-c3cccc(C(=O)O)c3)nn2)c1 |
| 0.89 |  | 83.8% |  | O=C(O)c1ccc(-c2cn(-c3ccc([N+](=O)[O-])cc3)nn2)cc1 |
| 2.3 | 11.5 µM | 81% |  | O=[N+]([O-])c1cccc(-c2cn(-c3cccc([N+](=O)[O-])c3)nn2)c1 |
| 1.31 |  | 39.6% |  | CCOc1cccc(-n2cc(-c3cccc(-c4nnn[nH]4)c3)nn2)c1 |
| 1.92 |  | 58.8% |  | N#Cc1cccc(-c2cn(-c3cccc(C#N)c3)nn2)c1 |
| 1.33 |  | 2.34% |  | NC(=O)c1ccc(-c2cn(-c3cccc([N+](=O)[O-])c3)nn2)cc1 |
| 2.48 | 11.3 µM | 69.3% |  | CCOc1cccc(-n2cc(-c3cccc([N+](=O)[O-])c3)nn2)c1 |
| 2.5 | 8.8 µM | 60.4% | 0.7 µM | O=[N+]([O-])c1cccc(-c2cn(-c3cccc(Cl)c3)nn2)c1 |

| fold change (FC) [1] | EC50 (Keap1/Nrf2) | inhibition [2] | CD [3] | SMILES |
| --- | --- | --- | --- | --- |
| 2.09 |  | 65.3% |  | NC(=O)c1cccc(-n2cc(-c3cccc([N+](=O)[O-])c3)nn2)c1 |
| 1.14 |  | 82.3% |  | O=C(O)c1cccc(-c2cn(-c3ccc([N+](=O)[O-])cc3)nn2)c1 |
| 2.1 |  | 59.4% |  | N#Cc1cccc(-c2cn(-c3cccc([N+](=O)[O-])c3)nn2)c1 |
| 2.39 |  | 19.9% |  | N#Cc1cccc(-c2cn(-c3cccc(Cl)c3)nn2)c1 |
| 0.98 |  | 52.8% |  | N#Cc1cccc(-c2cn(-c3ccc(C(=O)O)cc3)nn2)c1 |
| 0.66 |  | 61% |  | O=C(O)c1cccc(-n2cc(-c3ccc([N+](=O)[O-])cc3)nn2)c1 |
| 1.03 |  | 51.5% |  | Ic1cccc(-n2cc(-c3cccc(-c4nnn[nH]4)c3)nn2)c1 |
| 3.38 |  | 74.8% |  | O=[N+]([O-])c1ccc(-n2cc(-c3cccc([N+](=O)[O-])c3)nn2)cc1 |
| 0.86 |  | 76.5% |  | NC(=O)c1ccc(-n2cc(-c3ccc(C(=O)O)cc3)nn2)cc1 |
| 1.69 |  | 49.7% |  | Cc1cccc(-n2cc(-c3cccc(C#N)c3)nn2)c1 |
| 0.79 |  |  |  | NC(=O)c1ccc(-c2cn(-c3cccc(C(=O)O)c3)nn2)cc1 |
| 1.75 |  | 71.1% |  | O=[N+]([O-])c1cccc(-n2cc(-c3cccc(-c4nnn[nH]4)c3)nn2)c1 |
| 1.53 |  | 21.9% |  | N#Cc1cccc(-c2cn(-c3cccc(I)c3)nn2)c1 |
| 2.08 |  | 64.5% |  | NC(=O)c1ccc(-n2cc(-c3cccc([N+](=O)[O-])c3)nn2)cc1 |
| 0.81 |  | 70.7% |  | NC(=O)c1cccc(-c2cn(-c3ccc(C(=O)O)cc3)nn2)c1 |
| 1 |  | 70% |  | O=C(O)c1ccc(-n2cc(-c3cccc(-c4nnn[nH]4)c3)nn2)cc1 |
| 0.85 |  | 63.8% |  | O=C(O)c1cccc(-c2cn(-c3cccc([N+](=O)[O-])c3)nn2)c1 |
| 2.27 |  | 42.6% |  | O=[N+]([O-])c1cccc(-c2cn(-c3cccc(F)c3)nn2)c1 |
